Converted amounts (≈) assume the structure as drawn.
Experiments:
[1] = biological target: 3',5'-cyclic-AMP phosphodiesterase 4A (Homo sapiens, UniProt P27815); experiment: Inhibition of recombinant human PDE4A overexpressed in HEK293 cells assessed as reduction in cAMP hydrolysis by HTRF based immunoassay; type: cell-based; settings: read-out: IC50
In short: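 Human PDE4A from lysate of HEK293 cells overexpressing the enzyme hydrolyses cAMP; remaining cAMP measured by HTRF competitive immunoassay (d2-labelled cAMP vs cryptate anti-cAMP antibody), signal inversely proportional to cAMP; IC50 determined.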

[2] = Inhibition of embelin-induced migration of human neutrophils preincubated for 30 mins followed by embelin addition and measured after 1 hr by ATPlite luminescence assay; settings: Neutrophil
[3] = physchem; settings: aqueous solution with 2% DMSO, pH 7.4
[4] = in vitro; settings: mouse, liver microsomes
[5] = in vitro; settings: human, liver microsomes
[6] = in vitro; settings: mouse, cryopreserved hepatocytes
[7] = in vitro; settings: human, cryopreserved hepatocytes
[8] = in vivo; settings: male, Sprague-Dawley, rat, po, 5 mg/kg
[9] = in vitro; settings: rhesus monkey, liver microsomes
[10] = in vitro; settings: rat, liver microsomes
[11] = in vitro; settings: dog, liver microsomes
[12] = biological target: T1, Cytochrome P450 3A4 (Homo sapiens, UniProt P08684); experiment: Inhibition of human CYP3A4 in human liver microsomes using testosterone as substrate and in presence of co-factor preincubated for 20 mins followed by substrate addition by LC-MS/MS analysis
T1 sequence (P08684 whole entry): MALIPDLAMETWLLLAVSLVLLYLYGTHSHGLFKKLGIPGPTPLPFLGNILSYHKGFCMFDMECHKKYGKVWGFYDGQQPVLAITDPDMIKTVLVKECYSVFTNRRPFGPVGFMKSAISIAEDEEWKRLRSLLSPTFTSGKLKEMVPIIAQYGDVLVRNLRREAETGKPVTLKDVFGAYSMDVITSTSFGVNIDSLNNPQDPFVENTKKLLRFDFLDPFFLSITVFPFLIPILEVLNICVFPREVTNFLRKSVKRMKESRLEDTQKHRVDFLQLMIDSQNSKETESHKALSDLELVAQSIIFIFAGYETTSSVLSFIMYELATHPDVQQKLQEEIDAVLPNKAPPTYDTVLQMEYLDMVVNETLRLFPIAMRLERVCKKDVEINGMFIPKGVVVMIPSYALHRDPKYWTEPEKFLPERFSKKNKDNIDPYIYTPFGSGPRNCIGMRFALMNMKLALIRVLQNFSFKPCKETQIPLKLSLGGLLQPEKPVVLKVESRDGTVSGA

[13] = biological target: T1, Cytochrome P450 3A4; experiment: Inhibition of CYP3A4 in human liver microsomes using midazolam as substrate and in presence of co-factor preincubated for 20 mins followed by substrate addition by LC-MS/MS analysis
[14] = biological target: Cytochrome P450 2C19 (Homo sapiens, UniProt P33261); experiment: Inhibition of CYP2C19 in human liver microsomes using probe substrate and in presence of co-factor preincubated for 20 mins followed by substrate addition by LC-MS/MS analysis
Chain of Cytochrome P450 2C19 (P33261 whole entry): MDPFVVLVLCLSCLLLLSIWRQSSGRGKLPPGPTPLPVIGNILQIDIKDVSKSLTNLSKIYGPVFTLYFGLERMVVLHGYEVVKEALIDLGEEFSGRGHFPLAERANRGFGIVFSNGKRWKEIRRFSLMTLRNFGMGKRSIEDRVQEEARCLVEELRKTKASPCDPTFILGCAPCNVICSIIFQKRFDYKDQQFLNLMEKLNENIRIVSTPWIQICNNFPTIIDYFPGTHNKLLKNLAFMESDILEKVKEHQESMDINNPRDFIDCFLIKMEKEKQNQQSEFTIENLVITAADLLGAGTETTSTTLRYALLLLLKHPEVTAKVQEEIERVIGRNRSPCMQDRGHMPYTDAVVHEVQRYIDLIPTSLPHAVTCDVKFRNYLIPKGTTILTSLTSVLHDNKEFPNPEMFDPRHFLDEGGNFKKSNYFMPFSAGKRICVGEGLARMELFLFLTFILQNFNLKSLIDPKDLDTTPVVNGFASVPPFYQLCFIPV

[15] = biological target: T2, Cytochrome P450 1A2 (Homo sapiens, UniProt P05177); experiment: Inhibition of CYP1A2 in human liver microsomes using probe substrate and in presence of co-factor preincubated for 20 mins followed by substrate addition by LC-MS/MS analysis
T2 sequence (P05177 whole entry): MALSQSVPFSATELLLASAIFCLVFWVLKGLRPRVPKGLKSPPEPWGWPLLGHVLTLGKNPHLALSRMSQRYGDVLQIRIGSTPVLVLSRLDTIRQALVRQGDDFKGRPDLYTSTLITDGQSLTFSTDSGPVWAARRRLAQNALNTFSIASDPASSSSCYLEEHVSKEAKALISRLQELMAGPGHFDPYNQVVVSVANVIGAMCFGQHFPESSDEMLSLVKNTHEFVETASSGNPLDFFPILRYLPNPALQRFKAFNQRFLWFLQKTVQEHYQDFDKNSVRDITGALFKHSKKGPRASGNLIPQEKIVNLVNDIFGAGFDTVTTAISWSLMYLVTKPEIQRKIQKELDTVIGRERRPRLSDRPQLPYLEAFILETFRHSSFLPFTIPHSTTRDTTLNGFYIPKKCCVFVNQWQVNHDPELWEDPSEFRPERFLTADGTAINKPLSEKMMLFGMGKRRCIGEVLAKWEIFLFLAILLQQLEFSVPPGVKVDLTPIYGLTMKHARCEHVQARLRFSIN

[16] = Thermodynamic solubility of compound at pH 3; settings: buffer
[17] = Thermodynamic solubility of compound at pH 7.4; settings: buffer
[18] = Apparent permeability from apical to basolateral in human Caco2 cells at 10 uM measured after 60 mins by lucifer yellow dye based LC-MS/MS analysis; settings: Caco-2
[19] = Plasma protein binding in mouse at 5 uM measured after 4 hrs by LC-MS/MS analysis
[20] = Plasma protein binding in rat at 5 uM measured after 4 hrs by LC-MS/MS analysis
[21] = Plasma protein binding in human at 5 uM measured after 4 hrs by LC-MS/MS analysis
[22] = Plasma protein binding in dog at 5 uM measured after 4 hrs by LC-MS/MS analysis
[23] = Inhibition of embelin-induced migration of rat neutrophils preincubated for 30 mins followed by embelin addition and measured after 1 hr by celltiter-glo assay; settings: Neutrophil
[24] = system: Neutrophil; experiment: Inhibition of dog neutrophil cell migration; settings: Canis lupus familiaris
[25] = biological target: Cytochrome P450 2C9 (Homo sapiens) (UniProt P11712)
Chain of Cytochrome P450 2C9 (Homo sapiens) (P11712 whole entry, looked up): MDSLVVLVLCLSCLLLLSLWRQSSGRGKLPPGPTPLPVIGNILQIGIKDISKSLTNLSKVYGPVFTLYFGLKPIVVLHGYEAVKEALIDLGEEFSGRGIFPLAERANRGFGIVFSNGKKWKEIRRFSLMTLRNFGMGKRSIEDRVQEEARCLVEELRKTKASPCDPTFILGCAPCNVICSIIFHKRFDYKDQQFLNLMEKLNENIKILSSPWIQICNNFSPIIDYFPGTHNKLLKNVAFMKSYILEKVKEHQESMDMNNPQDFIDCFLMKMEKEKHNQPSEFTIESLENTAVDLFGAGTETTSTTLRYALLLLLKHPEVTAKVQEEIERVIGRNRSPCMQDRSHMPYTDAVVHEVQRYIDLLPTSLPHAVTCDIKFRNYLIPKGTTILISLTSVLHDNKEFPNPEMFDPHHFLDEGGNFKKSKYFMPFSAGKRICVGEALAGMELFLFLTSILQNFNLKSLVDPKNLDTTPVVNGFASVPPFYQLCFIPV

[26] = biological target: Cytochrome P450 2D6 (Homo sapiens) (UniProt P10635)
Chain of Cytochrome P450 2D6 (Homo sapiens) (P10635 whole entry, looked up): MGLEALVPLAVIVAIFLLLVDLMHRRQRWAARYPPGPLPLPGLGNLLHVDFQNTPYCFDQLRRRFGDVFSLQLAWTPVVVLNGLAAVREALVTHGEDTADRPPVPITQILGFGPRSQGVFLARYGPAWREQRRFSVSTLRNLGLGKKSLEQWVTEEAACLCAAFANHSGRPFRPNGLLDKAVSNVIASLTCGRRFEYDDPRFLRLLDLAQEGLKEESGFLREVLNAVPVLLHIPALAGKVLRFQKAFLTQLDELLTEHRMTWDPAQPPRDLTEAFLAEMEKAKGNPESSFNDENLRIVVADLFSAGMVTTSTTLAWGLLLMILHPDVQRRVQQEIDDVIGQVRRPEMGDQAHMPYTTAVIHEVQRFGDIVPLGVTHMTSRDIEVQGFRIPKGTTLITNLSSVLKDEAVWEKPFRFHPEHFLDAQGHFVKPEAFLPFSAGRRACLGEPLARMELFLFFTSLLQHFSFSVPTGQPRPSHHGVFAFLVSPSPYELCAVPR

[27] = physchem; settings: aqueous solution with 2% DMSO, pH 3
[28] = in vitro; settings: mouse, cryopreserved hepatocytes; remark: listed apart in the source
[29] = in vitro; settings: rat, cryopreserved hepatocytes
[30] = in vitro; settings: dog, cryopreserved hepatocytes
[31] = in vitro; settings: human, cryopreserved hepatocytes; remark: listed apart in the source
[32] = in vitro; settings: rat, cryopreserved hepatocytes; remark: listed apart in the source
[33] = in vitro; settings: dog, cryopreserved hepatocytes; remark: listed apart in the source
[34] = biological target: T3, CYP1A2 (Homo sapiens, UniProt P05177); experiment: Inhibition of CYP1A2 in human liver microsomes at 10 uM using probe substrate and in presence of co-factor measured after 20 mins by LC-MS/MS analysis relative to control; type: ADME
T3 sequence (P05177 whole entry): T2 sequence (P05177 whole entry)

[35] = biological target: CYP2C19 (Homo sapiens, UniProt P33261); experiment: Inhibition of CYP2C19 in human liver microsomes at 10 uM using probe substrate and in presence of co-factor measured after 20 mins by LC-MS/MS analysis relative to control; type: ADME
Chain of CYP2C19 (P33261 whole entry): as the sequence (P33261 whole entry) above

[36] = biological target: CYP2C9 (Homo sapiens, UniProt P11712); experiment: Inhibition of CYP2C9 in human liver microsomes at 10 uM using probe substrate and in presence of co-factor measured after 20 mins by LC-MS/MS analysis relative to control; type: ADME
Chain of CYP2C9 (P11712 whole entry): as the sequence (P11712 whole entry, looked up) above

[37] = biological target: CYP2D6 (Homo sapiens, UniProt P10635); experiment: Inhibition of CYP2D6 in human liver microsomes at 10 uM using probe substrate and in presence of co-factor measured after 20 mins by LC-MS/MS analysis relative to control; type: ADME
Chain of CYP2D6 (P10635 whole entry): as the sequence (P10635 whole entry, looked up) above

[38] = biological target: T4, CYP3A4 (Homo sapiens, UniProt P08684); experiment: Inhibition of CYP3A4 in human liver microsomes at 10 uM using midazolam as probe substrate and in presence of co-factor measured after 20 mins by LC-MS/MS analysis relative to control; type: ADME
T4 sequence (P08684 whole entry): as the sequence (P08684 whole entry) above

[39] = biological target: T4, CYP3A4; experiment: Inhibition of CYP3A4 in human liver microsomes at 10 uM using testosterone as probe substrate and in presence of co-factor measured after 20 mins by LC-MS/MS analysis relative to control; type: ADME

Chain of 3',5'-cyclic-AMP phosphodiesterase 4A (P27815 whole entry): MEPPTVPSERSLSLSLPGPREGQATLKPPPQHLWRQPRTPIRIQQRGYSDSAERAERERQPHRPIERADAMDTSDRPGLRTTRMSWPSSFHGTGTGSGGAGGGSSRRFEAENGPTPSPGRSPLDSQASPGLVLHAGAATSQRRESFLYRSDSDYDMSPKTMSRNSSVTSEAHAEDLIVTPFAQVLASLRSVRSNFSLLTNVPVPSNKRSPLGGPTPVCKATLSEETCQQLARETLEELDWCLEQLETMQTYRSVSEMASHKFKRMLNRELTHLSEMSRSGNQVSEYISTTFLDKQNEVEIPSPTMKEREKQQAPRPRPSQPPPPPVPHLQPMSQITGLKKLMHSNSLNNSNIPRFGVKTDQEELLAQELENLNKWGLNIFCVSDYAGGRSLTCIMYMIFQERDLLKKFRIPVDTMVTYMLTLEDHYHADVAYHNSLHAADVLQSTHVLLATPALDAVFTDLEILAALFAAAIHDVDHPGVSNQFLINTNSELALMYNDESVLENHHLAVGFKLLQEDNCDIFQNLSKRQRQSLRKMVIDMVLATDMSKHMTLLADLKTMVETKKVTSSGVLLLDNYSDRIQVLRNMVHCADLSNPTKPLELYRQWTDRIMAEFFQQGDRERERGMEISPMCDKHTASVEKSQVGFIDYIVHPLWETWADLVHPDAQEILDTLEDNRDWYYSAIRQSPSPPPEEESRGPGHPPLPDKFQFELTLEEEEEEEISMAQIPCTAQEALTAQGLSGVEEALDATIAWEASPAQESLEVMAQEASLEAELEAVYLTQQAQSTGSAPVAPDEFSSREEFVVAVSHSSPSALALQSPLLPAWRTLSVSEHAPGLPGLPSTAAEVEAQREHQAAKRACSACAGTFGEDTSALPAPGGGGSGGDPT

Question: Which IC50 [1] does the source give for `COc1cc2c(cc1OC)-c1cc(OCCOc3ccccc3)nc(=O)n1CC2` here?
Answer: 2110 nM

Question: What about the IC50 [2] of the same molecule?
Answer: 128 nM

Question: And the solubility [3]?
Answer: 26 µg/mL (≈ 65.9 µM)

Question: For `COc1ccc2c(c1)CCn1c-2cc(OCC2CCCCO2)nc1=O` (stereo unspecified), which CLint scaled at 0.5 h, 1 µM [4] is on record?
Answer: 463 mL/min/kg

Question: What about the CLint scaled at 0.5 h, 1 µM [5] of the same molecule?
Answer: 21.7 mL/min/kg

Question: What about the CLint scaled at 1 µM [6] of the same molecule?
Answer: 575 mL/min/kg

Question: What about the CLint scaled at 1 µM [7] of the same molecule?
Answer: 25 mL/min/kg

Question: What does the source list for `COc1ccc2c(c1)CCn1c-2cc(OCC2CCCO2)nc1=O` (stereo unspecified)?
Answer: CLint scaled at 0.5 h, 1 µM [4]: 2150 mL/min/kg; CLint scaled at 0.5 h, 1 µM [5]: 33.3 mL/min/kg; CLint scaled at 1 µM [6]: 647 mL/min/kg; CLint scaled at 1 µM [7]: 23.3 mL/min/kg

Question: Which AUC(0-inf) at 24 h [8] does the source give for `N#Cc1ccccc1-c1ccc2c(c1)CCn1c-2cc(OCC2COCCO2)nc1=O` (stereo unspecified) here?
Answer: 2640 ng·h/mL

Question: And the CLint scaled at 0.5 h, 1 µM [9]?
Answer: 193 mL/min/kg

Question: What about the CLint scaled at 0.5 h, 1 µM [4] of the same molecule?
Answer: 151 mL/min/kg

Question: And the CLint scaled at 0.5 h, 1 µM [5]?
Answer: 86.7 mL/min/kg

Question: And the CLint scaled at 0.5 h, 1 µM [10]?
Answer: 105 mL/min/kg

Question: What about the CLint scaled at 0.5 h, 1 µM [11] of the same molecule?
Answer: 167 mL/min/kg

Question: Which results are given for `O=c1nc(OC[C@H]2COCCO2)cc2n1CCc1cc(C#CC3CC3)ccc1-2`?
Answer: IC50 [12]: > 50000 nM; IC50 [13]: > 50000 nM; IC50 [14]: 18200 nM; IC50 [15]: > 100000 nM; IC50 [2]: 51 nM; solubility thermodynamic [16]: 17.6 µg/mL (≈ 46.5 µM); solubility thermodynamic [17]: 9.49 µg/mL (≈ 25.1 µM); Papp A→B at 1 h, 10 µM [18]: 31.2 ×10⁻⁶ cm/s; fraction unbound at 4 h, 5 µM [19]: 0.017; fraction unbound at 4 h, 5 µM [20]: 0.037; fraction unbound at 4 h, 5 µM [21]: 0.059; fraction unbound at 4 h, 5 µM [22]: 0.033; IC50 [23]: 153 nM; IC50 [24]: 111 nM; IC50 [25]: 1850 nM; IC50 [26]: 31600 nM; solubility [3]: 113 µg/mL (≈ 299 µM); solubility [27]: 113 µg/mL (≈ 299 µM); CLint scaled at 0.5 h, 1 µM [4]: 98.3 mL/min/kg; CLint scaled at 0.5 h, 1 µM [5]: 16 mL/min/kg; CLint scaled at 1 µM [6]: < 72.8 mL/min/kg; CLint scaled at 1 µM [7]: < 21.3 mL/min/kg; half-life at 1 µM [28]: > 3.33 h; half-life at 1 µM [29]: > 3.13 h; half-life at 1 µM [30]: > 2.52 h; half-life at 1 µM [31]: > 3.33 h; CLint scaled at 0.5 h, 1 µM [10]: 82.8 mL/min/kg; CLint scaled at 0.5 h, 1 µM [11]: 52.7 mL/min/kg; CLint scaled at 1 µM [32]: < 35.3 mL/min/kg; CLint scaled at 1 µM [33]: < 32 mL/min/kg

Question: With `COc1cc2c(cc1OC)-c1cc(OCCCc3ccccc3)nc(=O)n1CC2` as the molecule, how does the solubility [3] read?
Answer: 3 µg/mL (≈ 7.64 µM)

Question: With `COc1ccc2c(c1)CCn1c-2cc(OCc2ncccc2F)nc1=O` as the molecule, how does the IC50 [1] read?
Answer: > 10000 nM

Question: What about the CLint scaled at 0.5 h, 1 µM [4] of the same molecule?
Answer: 487 mL/min/kg

Question: With `COc1cc2c(cc1OC)-c1cc(NCc3ccccc3)nc(=O)n1CC2` as the molecule, how does the IC50 [1] read?
Answer: 553 nM

Question: And the inhibition at 20 min, 10 µM [34]?
Answer: < 33%

Question: And the inhibition at 20 min, 10 µM [35]?
Answer: < 33%

Question: What about the inhibition at 20 min, 10 µM [36] of the same molecule?
Answer: < 33%

Question: What about the inhibition at 20 min, 10 µM [37] of the same molecule?
Answer: < 33%

Question: And the inhibition at 20 min, 10 µM [38]?
Answer: < 33%

Question: What about the inhibition at 20 min, 10 µM [39] of the same molecule?
Answer: < 33%

Question: With `COc1ccc2c(c1)CCn1c-2cc(OCC2COCCO2)nc1=O` (stereo unspecified) as the molecule, how does the fraction unbound at 4 h, 5 µM [19] read?
Answer: 0.389

Question: What about the fraction unbound at 4 h, 5 µM [20] of the same molecule?
Answer: 0.285

Question: And the fraction unbound at 4 h, 5 µM [21]?
Answer: 0.223

Question: And the CLint scaled at 0.5 h, 1 µM [4]?
Answer: 173 mL/min/kg

Question: And the CLint scaled at 0.5 h, 1 µM [5]?
Answer: < 15 mL/min/kg

Question: And the CLint scaled at 1 µM [6]?
Answer: 262 mL/min/kg

Question: And the CLint scaled at 1 µM [7]?
Answer: < 11.7 mL/min/kg

Question: And the CLint scaled at 0.5 h, 1 µM [10]?
Answer: < 23.3 mL/min/kg

Question: For `CC(C)CC(O)C#Cc1ccc2c(c1)CCn1c-2cc(OCC2COCCO2)nc1=O` (stereo unspecified), which CLint scaled at 0.5 h, 1 µM [4] is on record?
Answer: 437 mL/min/kg

Question: And the CLint scaled at 0.5 h, 1 µM [10]?
Answer: 255 mL/min/kg

Question: Which fraction unbound at 4 h, 5 µM [19] does the source give for `COc1ccc2c(c1)CCn1c-2cc(OC[C@H]2COc3ncccc3O2)nc1=O` here?
Answer: 0.087

Question: What about the fraction unbound at 4 h, 5 µM [20] of the same molecule?
Answer: 0.021

Question: And the fraction unbound at 4 h, 5 µM [21]?
Answer: 0.027

Question: What about the CLint scaled at 0.5 h, 1 µM [4] of the same molecule?
Answer: 360 mL/min/kg

Question: And the CLint scaled at 0.5 h, 1 µM [5]?
Answer: 35 mL/min/kg

Question: What about the CLint scaled at 1 µM [6] of the same molecule?
Answer: 182 mL/min/kg

Question: And the CLint scaled at 1 µM [7]?
Answer: 13.3 mL/min/kg

Question: And the CLint scaled at 0.5 h, 1 µM [10]?
Answer: 152 mL/min/kg

Question: For `COc1ccc2c(c1)CCn1c-2cc(OCCOc2ccccc2)nc1=O`, which IC50 [1] is on record?
Answer: > 10000 nM

Reference: ChEMBL document CHEMBL4673243, “Discovery of 9-Cyclopropylethynyl-2-((S)-1-[1,4]dioxan-2-ylmethoxy)-6,7-dihydropyrimido[6,1-a]isoquinolin-4-one (GLPG1205), a Unique GPR84 Negative Allosteric Modulator Undergoing Evaluation in a Phase II Clinical Trial” (J Med Chem, 2020)
